Measured values from ChEMBL document CHEMBL3271936, “Biologically oriented organic sulfur chemistry. 14. Antiinflammatory properties of some aryl sulfides, sulfoxides, and sulfones” (J Med Chem, 1976).
Activity calls are given as the source filed them. The calls are words filed in the database; no cut-off is given here.

Assays:
[1] = system: Rattus norvegicus; assay: Antiinflammatory activity in Holtzman rat assessed as inhibition of carrageenan-induced paw edema at 50 mg/kg, po administered at 0.5 and 2.5 hrs prior to carrageenan-challenge relative to control; format: functional; conditions: Holtzmann
Outline: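 Carrageenan paw-edema assay in male or female Holtzman rats (180–190 g), five per group. Compound given orally at 50 mg/kg twice, at 2.5 h and 0.5 h before carrageenan injection into the hind paw. Inhibition of edema is expressed as percent versus controls.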

[2] = system: Rattus norvegicus; assay: Antiinflammatory activity in Holtzman rat assessed as inhibition of UV radiation-induced erythema at 50 mg/kg, po relative to control; format: functional; conditions: Holtzmann
[3] = system: Mus musculus; assay: Toxicity in mouse assessed as mortality at >= 0.3 g/kg, ip; format: organism-based; conditions: in vivo, 300 mg/kg
Outline: (§1)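 Mice dosed intraperitoneally at two dose levels, three animals per compound (rarely two). The approximate lethal range was taken as survival at the lower dose and death at the higher, in g/kg. Dose brackets were 0.1–0.3, 0.3–1.0, and >1.0.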

[4] = system: Rattus norvegicus; assay: Antiinflammatory activity in po dosed Holtzman rat assessed as inhibition of UV radiation-induced erythema; format: functional; conditions: Holtzmann
[5] = system: Rattus norvegicus; assay: Antiinflammatory activity in Holtzman rat assessed as inhibition of carrageenan-induced paw edema at 35 mg/kg, po relative to control; format: functional; conditions: Holtzmann
[6] = system: Rattus norvegicus; assay: Antiinflammatory activity in Holtzman rat assessed as inhibition of UV radiation-induced erythema at 25 mg/kg, po relative to control; format: functional; conditions: Holtzmann
[7] = system: Mus musculus; assay: Toxicity in mouse assessed as mortality up to 0.3 g/kg, ip; format: organism-based; conditions: in vivo, 300 mg/kg; outline: as §1
[8] = system: Rattus norvegicus; assay: Antiinflammatory activity in specific pathogen-free Alderley Park 1 rat assessed as inhibition of adjuvant-induced swelling at 25 mg/kg/day, po treated for 2 days prior to adjuvant-challenge followed by compound administration for 18 days; format: functional, organism-based
Outline: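 Adjuvant arthritis assay in rats. Oral dosing at 25 mg/kg per day begins 2 days before adjuvant and continues 18 days after it, for 20 days in total.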

[9] = system: Mus musculus; assay: Antiinflammatory activity in mouse assessed as inhibition of carrageenan-induced edema at 30 mg/kg relative to control; format: functional

Compound: Cc1cccc(Sc2ccccc2C(=O)O)c1C
- inhibition in vivo at 50 mg/kg [1]: 15%
- inhibition in vivo at 50 mg/kg [2]: 26%
- Activity [3]: Toxic

Compound: Cc1cccc(S(=O)(=O)c2ccccc2C(=O)O)c1C
- inhibition in vivo at 50 mg/kg [1]: 0%
- inhibition in vivo at 50 mg/kg [2]: 27%
- Activity [3]: Toxic

Compound: CCCCC1C(=O)N(c2ccccc2)N(c2ccccc2)C1=O [PHENYLBUTAZONE]
- inhibition in vivo at 50 mg/kg [1]: 50%
- ED50 [4]: 5 mg/kg

Compound: CC(=O)Oc1ccccc1C(=O)O [ASPIRIN]
- inhibition in vivo at 50 mg/kg [1]: < 20%
- inhibition in vivo at 50 mg/kg [2]: 50%

Compound: O=C(O)c1ccccc1[S+]([O-])c1ccccc1 (configuration not stated)
- inhibition in vivo at 50 mg/kg [1]: 19%
- inhibition in vivo at 50 mg/kg [2]: 0%
- Activity [3]: Toxic

Compound: O=C(O)c1ccccc1[S+]([O-])c1cccc(C(F)(F)F)c1 (configuration not stated)
- inhibition in vivo at 50 mg/kg [1]: 4%
- inhibition in vivo at 50 mg/kg [2]: 2%
- Activity [3]: Toxic

Compound: O=C(O)c1ccccc1S(=O)(=O)c1ccccc1
- inhibition in vivo at 50 mg/kg [1]: 15%
- inhibition in vivo at 50 mg/kg [2]: 0%
- Activity [3]: Toxic

Compound: CC(C(=O)O)c1ccccc1Sc1ccccc1 (configuration not stated)
- inhibition in vivo at 50 mg/kg [1]: 14%
- inhibition in vivo at 50 mg/kg [2]: 33%
- Activity [3]: Toxic

Compound: O=C(O)c1ccccc1S(=O)(=O)c1cccc(C(F)(F)F)c1
- inhibition in vivo at 35 mg/kg [5]: 6%
- inhibition in vivo at 50 mg/kg [2]: 23%
- Activity [3]: Toxic

Compound: CC(C(=O)O)c1ccccc1[S+]([O-])c1ccccc1 (configuration not stated)
- inhibition in vivo at 50 mg/kg [1]: 8%
- inhibition in vivo at 50 mg/kg [2]: 7%

Compound: O=C(O)c1ccccc1Sc1cccc(C(F)(F)F)c1
- inhibition in vivo at 50 mg/kg [1]: 18%
- inhibition in vivo at 50 mg/kg [2]: 43%
- inhibition in vivo at 25 mg/kg [6]: 0%
- Activity [7]: Non-toxic

Compound: O=C(O)Cc1ccccc1[S+]([O-])c1ccccc1 (configuration not stated)
- inhibition in vivo at 50 mg/kg [1]: 30%
- inhibition in vivo at 50 mg/kg [2]: 23%
- inhibition [8]: inactive
- Activity [3]: Toxic

Compound: Cc1cccc([S+]([O-])c2ccccc2C(=O)O)c1C (configuration not stated)
- inhibition in vivo at 50 mg/kg [1]: 15%
- inhibition in vivo at 50 mg/kg [2]: 0%

Compound: O=C(O)Cc1ccccc1Sc1ccccc1
- inhibition in vivo at 50 mg/kg [1]: 23%
- inhibition in vivo at 50 mg/kg [2]: 51%
- inhibition [8]: inactive
- Activity [3]: Toxic

Compound: NCCSSc1ccccc1C(=O)O
- inhibition in vivo at 30 mg/kg [9]: 40%
